Assay results: ChEMBL document CHEMBL1821687, “Discovery, synthesis, and biological evaluation of novel SMN protein modulators” (J Med Chem, 2011)
Calls of active or inactive are those of the source. The calls are words filed in the database; no cut-off is given here.

Experiments:
[1] = target: Survival motor neuron protein (Homo sapiens) (UniProt Q16637); assay: Activation of SMN expressed in HEK293 cells assessed as concentration required to reach 50% of maximum luciferase signal by SMN2-promotor driven luciferase reporter gene assay; type: cell-based
Sequence of Survival motor neuron protein (Homo sapiens) (Q16637 whole entry): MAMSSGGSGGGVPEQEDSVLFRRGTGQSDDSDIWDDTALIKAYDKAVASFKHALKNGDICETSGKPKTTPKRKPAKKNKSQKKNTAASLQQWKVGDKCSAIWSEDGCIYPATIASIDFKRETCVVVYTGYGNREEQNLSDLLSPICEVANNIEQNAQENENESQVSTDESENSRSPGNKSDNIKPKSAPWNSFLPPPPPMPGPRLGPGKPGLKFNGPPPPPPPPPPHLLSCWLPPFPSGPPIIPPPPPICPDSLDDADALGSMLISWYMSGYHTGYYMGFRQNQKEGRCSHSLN
Outline: (§1)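 HEK-293 cells stably carrying the SMN2 reporter construct, kept in DMEM with 10% FCS, glutamax, pyruvate, pen/strep and 200 µg/mL hygromycin, and assayed without hygromycin. 2,000 cells/well were plated and adhered overnight at 37 °C, 5% CO2. Compounds were added as a 7-point titration, 50 µM to 25 nM final, in 0.46% DMSO, for 30–36 h. OneGlo luminescence was normalized to 4.5 mM sodium butyrate (100%) and DMSO (0%).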

[2] = target: Survival motor neuron protein (Homo sapiens) (UniProt Q16637); assay: Activation of SMN expressed in HEK293 cells assessed as rate of induction by SMN2-promotor driven luciferase reporter gene assay relative to basal level; type: cell-based; design: concentration or dose not given beside the values; outline: as §1

Compound: NC(=O)C1CCN(c2nccc(Cl)n2)CC1
- Activity [1]: inactive

Compound: NC(=O)C1CCN(c2nc(-c3cccc([N+](=O)[O-])c3)cs2)CC1
- Activity [2]: 20%
- Activity [1]: 3.87 µM

Compound: NC(=O)N1CCN(c2nc(-c3ccc(Br)cc3)cs2)CC1
- Activity [2]: 89%
- Activity [1]: 12.2 µM

Compound: NC(=O)C1CCN(c2ncc(-c3ccc4c(c3)OCCO4)s2)CC1
- Activity [2]: 424%
- Activity [1]: 0.097 µM

Compound: CN(C)c1cccc(-c2cnc(N3CCC(c4ncc[nH]4)CC3)s2)c1
- Activity [2]: 188%
- Activity [1]: 7.72 µM

Compound: CN(C)c1cccc(-c2cc(N3CCC(C(N)=O)CC3)ncn2)c1
- Activity [2]: 81%
- Activity [1]: 3.87 µM

Compound: c1c[nH]c(C2CCN(c3ncc(-c4ccc5c(c4)OCCCO5)s3)CC2)n1
- Activity [2]: 129%
- Activity [1]: 2.44 µM

Compound: NC(=O)C1CCN(c2nccc(-c3ccc4c(c3)OCCO4)n2)CC1
- Activity [2]: 364%
- Activity [1]: 1.22 µM

Compound: NC(=O)C1CCN(c2nc(-c3ccc(OCc4ccccc4)cc3)cs2)CC1
- Activity [1]: inactive

Compound: O=C(NCCCc1ccccc1)C1CCN(c2nc(-c3ccc(Br)cc3)cs2)CC1
- Activity [1]: inactive

Compound: NC(=O)C1CCN(c2ncc(-c3cccc(N4CCCCC4)c3)s2)CC1
- Activity [2]: 565%
- Activity [1]: 1.54 µM

Compound: O=C(NCCCCc1ccccc1)C1CCN(c2nc(-c3ccc(Br)cc3)cs2)CC1
- Activity [1]: inactive

Compound: Brc1ccc(-c2csc(N3CCOCC3)n2)cc1
- Activity [1]: inactive

Compound: CN(C)c1ccccc1-c1csc(N2CCC(C(N)=O)CC2)n1
- Activity [1]: inactive

Compound: O=C(C1CCN(c2nc(-c3ccc(Br)cc3)cs2)CC1)N1CCOCC1
- Activity [2]: 77%
- Activity [1]: 30.8 µM

Compound: NC(=O)C1CCN(c2ncc(-c3cccc(N4CCOCC4)c3)s2)CC1
- Activity [2]: 275%
- Activity [1]: 2.44 µM

Compound: COc1cc(-c2csc(N3CCC(C(N)=O)CC3)n2)cc(OC)c1OC
- Activity [2]: 73%
- Activity [1]: 19.4 µM

Compound: O=C(c1ccccc1)N1CCN(c2nc(-c3ccc(Br)cc3)cs2)CC1
- Activity [1]: inactive

Compound: NC(=O)C1CCN(c2nc(-c3ccc4c(c3)OCO4)cs2)CC1
- Activity [2]: 359%
- Activity [1]: 2.44 µM

Compound: NC(=O)C1CCN(c2ncc(Br)cn2)CC1
- Activity [1]: inactive

Compound: CN(C)c1cccc(-c2ncnc(N3CCC(C(N)=O)CC3)n2)c1
- Activity [2]: 200%
- Activity [1]: 1.22 µM

Compound: CN(C)c1cccc(-c2cnc(N3CCC(C(N)=O)CC3)s2)c1
- Activity [2]: 550%
- Activity [1]: 0.039 µM

Compound: NC(=O)C1CCN(c2nc(-c3ccccc3C(F)(F)F)cs2)CC1
- Activity [1]: inactive

Compound: CN(C)c1cccc(-c2ccnc(N3CCC(C(N)=O)CC3)n2)c1
- Activity [2]: 446%
- Activity [1]: 0.772 µM

Compound: CC(C)(C)OC(=O)NC1CCN(c2nc(-c3ccc(Br)cc3)cs2)CC1
- Activity [1]: inactive

Compound: NC(=O)C1CCN(c2nc(-c3cc4ccccc4o3)cs2)CC1
- Activity [1]: 15.4 µM

Compound: NC1CCN(c2nc(-c3ccc(Br)cc3)cs2)CC1
- Activity [2]: 182%
- Activity [1]: 2.44 µM

Compound: NC(=O)C1CCN(c2nc(-c3ccc(Cl)cc3)cs2)CC1
- Activity [2]: 381%
- Activity [1]: 2.44 µM

Compound: CNC(=O)C1CCN(c2nc(-c3ccc(Br)cc3)cs2)CC1
- Activity [2]: 101%
- Activity [1]: 7.72 µM

Compound: O=C(Nc1ccccc1)C1CCN(c2nc(-c3ccc(Br)cc3)cs2)CC1
- Activity [2]: 262%
- Activity [1]: 2.44 µM

Compound: NC(=O)C1CCN(c2nccc(-c3ccc4c(c3)OCCCO4)n2)CC1
- Activity [2]: 234%
- Activity [1]: 1.54 µM

Compound: N#Cc1ccc(-c2csc(N3CCC(C(N)=O)CC3)n2)cc1
- Activity [2]: 49%
- Activity [1]: 9.72 µM

Compound: Cn1ccc2cc(-c3csc(N4CCC(C(N)=O)CC4)n3)ccc21
- Activity [2]: 534%
- Activity [1]: 7.72 µM

Compound: COc1ccc(-c2csc(N3CCC(C(N)=O)CC3)n2)cc1
- Activity [2]: 209%
- Activity [1]: 7.72 µM

Compound: O=C(c1ccco1)N1CCN(c2nc(-c3ccc(Br)cc3)cs2)CC1
- Activity [1]: inactive

Compound: O=S(=O)(c1ccccc1)N1CCN(c2nc(-c3ccc(Br)cc3)cs2)CC1
- Activity [1]: inactive

Compound: NC(=O)C1CCN(c2nc(-c3ccccc3Br)cs2)CC1
- Activity [1]: inactive

Compound: CN(C)c1cccc(-c2nc(N3CCC(C(N)=O)CC3)ncc2F)c1
- Activity [2]: 373%
- Activity [1]: 0.387 µM

Compound: CC(=O)C1CCN(c2ncc(-c3ccc4c(c3)OCCCO4)s2)CC1
- Activity [1]: inactive

Compound: CCOc1ccc(-c2csc(N3CCC(C(N)=O)CC3)n2)cc1
- Activity [2]: 212%
- Activity [1]: 3.87 µM

Compound: NC(=O)C1CCN(c2ncc(-c3ccc4c(c3)OCO4)s2)CC1
- Activity [2]: 590%
- Activity [1]: 0.049 µM

Compound: CN(C)c1cccc(-c2nnc(N3CCC(C(N)=O)CC3)s2)c1
- Activity [2]: 448%
- Activity [1]: 0.387 µM

Compound: NC(=O)C1CCN(c2nc(-c3cccc4sc5ccccc5c34)cs2)CC1
- Activity [2]: 369%
- Activity [1]: 30.7 µM

Compound: CC(C)COc1ccc(-c2csc(N3CCC(C(N)=O)CC3)n2)cc1
- Activity [2]: 54%
- Activity [1]: 3.07 µM

Compound: NC(=O)C1CCN(c2ncc(Br)s2)CC1
- Activity [1]: inactive

Compound: CC(C(=O)O)c1ccc(N2Cc3ccccc3C2=O)cc1 (centres undefined)
- Activity [1]: > 1 µM

Compound: NC(=O)C1CCN(c2nc(-c3ccc(-c4ccccc4)cc3)cs2)CC1
- Activity [2]: 58%
- Activity [1]: 24.4 µM

Compound: CC(=O)c1cccc(-c2csc(N3CCC(C(N)=O)CC3)n2)c1
- Activity [2]: 356%
- Activity [1]: 3.87 µM

Compound: NC(=O)C1CCN(c2nnc(-c3ccc(Br)cc3)s2)CC1
- Activity [1]: inactive

Compound: CS(=O)(=O)c1cccc(-c2csc(N3CCC(C(N)=O)CC3)n2)c1
- Activity [1]: inactive

Compound: Brc1ccc(-c2csc(N3CCC(c4nnn[nH]4)CC3)n2)cc1
- Activity [2]: 67%
- Activity [1]: 12.2 µM

Compound: COc1ccc(-c2cnc(N3CCC(C(N)=O)CC3)s2)cc1OC
- Activity [2]: 209%
- Activity [1]: 9.72 µM

Compound: NC(=O)C1CCN(c2nc(-c3ccc(N)cc3)cs2)CC1
- Activity [1]: inactive

Compound: CS(=O)(=O)c1ccc(-c2csc(N3CCC(C(N)=O)CC3)n2)cc1
- Activity [1]: inactive

Compound: Cc1noc(C)c1-c1csc(N2CCC(C(N)=O)CC2)n1
- Activity [1]: inactive

Compound: NC(=O)C1CCN(c2nc(-c3ccccc3-c3ccccc3)cs2)CC1
- Activity [1]: inactive

Compound: O=C(C1CCN(c2nc(-c3ccc(Br)cc3)cs2)CC1)N1CCNCC1
- Activity [1]: inactive

Compound: CS(=O)(=O)c1ccccc1-c1csc(N2CCC(C(N)=O)CC2)n1
- Activity [1]: inactive

Compound: NC(=O)C1CCN(c2nc(-c3ccc(N4CCCCC4)nc3)cs2)CC1
- Activity [1]: 6.13 µM

Compound: N#Cc1cccc(-c2csc(N3CCC(C(N)=O)CC3)n2)c1
- Activity [1]: inactive

Compound: O=C(NCc1ccccc1)C1CCN(c2nc(-c3ccc(Br)cc3)cs2)CC1
- Activity [1]: inactive

Compound: NC(=O)C1CCN(c2nc(-c3cccc(N)c3)cs2)CC1
- Activity [1]: inactive

Compound: NC(=O)C1CCN(c2nc(-c3cccc(C(F)(F)F)c3)cs2)CC1
- Activity [1]: 3.87 µM

Compound: CS(=O)(=O)N1CCN(c2nc(-c3ccc(Br)cc3)cs2)CC1
- Activity [1]: inactive

Compound: CC(=O)Nc1ccc(-c2csc(N3CCC(C(N)=O)CC3)n2)cc1
- Activity [1]: inactive

Compound: NC(=O)C1CCN(c2nc(-c3cccc4ccccc34)cs2)CC1
- Activity [1]: inactive

Compound: N#Cc1ccccc1-c1csc(N2CCC(C(N)=O)CC2)n1
- Activity [1]: inactive

Compound: COc1ccccc1-c1csc(N2CCC(C(N)=O)CC2)n1
- Activity [1]: inactive

Compound: NC(=O)C1CCN(c2nc(-c3cccnc3)cs2)CC1
- Activity [1]: inactive

Compound: NC(=O)C1CCN(c2nc(-c3ccccc3[N+](=O)[O-])cs2)CC1
- Activity [1]: inactive

Compound: Cc1cnc(N2CCC(C(N)=O)CC2)nc1-c1cccc(N(C)C)c1
- Activity [1]: inactive
